Laboratory results as given in ChEMBL document CHEMBL1139341 (J Med Chem, 2009).
Active and inactive are the calls of the source. No cut-off for these calls is given here. Starred links: 1 amine or outer side, 2 acyl side, 3 side chain; linkers in the order of their positions; H or OH if unused. Positions of bridges follow the written chain, without caps; N, C: chain ends. Non-standard residues stand in square brackets, D forms with d. Residues, ends and D or L forms follow the SMILES beside them. Phe(Nα-(CH2)3CO) = O=C([C@H](Cc1ccccc1)N(CCCC(=O)[*:3])[*:1])[*:2]; N(2-aminoethyl)Phe = O=C([C@H](Cc1ccccc1)N(CCN[*:3])[*:1])[*:2]

Assays:
[1] = organism: Homo sapiens; assay: Selectivity for human recombinant sst5 receptor over human recombinant sst4 receptor
[2] = molecular target: T1, Somatostatin receptor type 5 (Homo sapiens, UniProt P35346); assay: Displacement of [125I]-[Leu8, DTrp22, Tyr25]-somatostatin-28 from human recombinant sst5 receptor expressed in chinese hamster CCL39 cells; assay type: cell-based
T1 sequence (P35346 whole entry): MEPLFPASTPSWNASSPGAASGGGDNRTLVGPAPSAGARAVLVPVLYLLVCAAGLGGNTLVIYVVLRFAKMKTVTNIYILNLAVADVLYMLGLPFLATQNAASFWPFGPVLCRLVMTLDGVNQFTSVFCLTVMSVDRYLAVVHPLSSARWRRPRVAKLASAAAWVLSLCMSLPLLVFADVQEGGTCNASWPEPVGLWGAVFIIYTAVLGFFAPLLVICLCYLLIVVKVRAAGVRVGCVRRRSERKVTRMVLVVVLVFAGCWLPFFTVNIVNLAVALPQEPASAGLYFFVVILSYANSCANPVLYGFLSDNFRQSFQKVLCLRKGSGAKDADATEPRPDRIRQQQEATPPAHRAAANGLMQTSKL
Method in brief: (§1)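 Competitive displacement on membrane pellet sections from cells expressing each human sst subtype. The radioligand was [¹²⁵I]-[Leu⁸,D-Trp²²,Tyr²⁵]-somatostatin-28 at 15000 cpm/100 µL. Unlabeled compounds were tested from 0.1 to 1,000 nmol/L, with somatostatin-28 run in parallel over the same range. IC₅₀ was calculated from displacement.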

[3] = molecular target: Somatostatin receptor type 3 (Homo sapiens, UniProt P32745); assay: Displacement of [125I]-[Leu8, DTrp22, Tyr25]-somatostatin-28 from human recombinant sst3 receptor expressed in chinese hamster CCL39 cells; assay type: cell-based; method in brief: as §1
Sequence of Somatostatin receptor type 3 (P32745 whole entry): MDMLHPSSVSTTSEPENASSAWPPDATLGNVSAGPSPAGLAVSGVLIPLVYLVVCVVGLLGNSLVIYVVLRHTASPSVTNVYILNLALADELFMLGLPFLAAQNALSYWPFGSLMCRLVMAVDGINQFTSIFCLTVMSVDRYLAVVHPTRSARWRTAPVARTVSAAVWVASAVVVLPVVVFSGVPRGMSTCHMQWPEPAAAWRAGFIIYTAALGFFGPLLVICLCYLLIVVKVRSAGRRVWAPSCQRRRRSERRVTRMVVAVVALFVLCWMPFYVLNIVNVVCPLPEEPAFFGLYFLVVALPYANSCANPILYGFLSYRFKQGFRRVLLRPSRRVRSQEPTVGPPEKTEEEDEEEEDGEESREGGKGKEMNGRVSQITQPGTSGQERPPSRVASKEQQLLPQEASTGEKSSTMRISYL

[4] = molecular target: Somatostatin receptor type 2 (Homo sapiens, UniProt P30874); assay: Displacement of [125I]-[Leu8, DTrp22, Tyr25]-somatostatin-28 from human recombinant sst2 receptor expressed in chinese hamster CCL39 cells; assay type: cell-based; method in brief: as §1
Sequence of Somatostatin receptor type 2 (P30874 whole entry): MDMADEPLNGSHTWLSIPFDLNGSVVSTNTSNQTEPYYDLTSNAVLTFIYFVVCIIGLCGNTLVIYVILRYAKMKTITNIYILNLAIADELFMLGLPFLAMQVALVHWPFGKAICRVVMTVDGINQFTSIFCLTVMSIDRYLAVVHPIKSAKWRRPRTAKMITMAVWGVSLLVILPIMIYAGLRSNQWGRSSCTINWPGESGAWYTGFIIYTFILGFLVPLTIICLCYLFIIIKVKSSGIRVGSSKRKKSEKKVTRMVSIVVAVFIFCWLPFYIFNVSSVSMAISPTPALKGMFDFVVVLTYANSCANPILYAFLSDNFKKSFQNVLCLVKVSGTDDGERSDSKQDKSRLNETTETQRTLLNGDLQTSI

[5] = molecular target: Somatostatin receptor type 1 (Homo sapiens, UniProt P30872); assay: Displacement of [125I]-[Leu8, DTrp22, Tyr25]-somatostatin-28 from human recombinant sst1 receptor expressed in chinese hamster CCL39 cells; assay type: cell-based; method in brief: as §1
Sequence of Somatostatin receptor type 1 (P30872 whole entry): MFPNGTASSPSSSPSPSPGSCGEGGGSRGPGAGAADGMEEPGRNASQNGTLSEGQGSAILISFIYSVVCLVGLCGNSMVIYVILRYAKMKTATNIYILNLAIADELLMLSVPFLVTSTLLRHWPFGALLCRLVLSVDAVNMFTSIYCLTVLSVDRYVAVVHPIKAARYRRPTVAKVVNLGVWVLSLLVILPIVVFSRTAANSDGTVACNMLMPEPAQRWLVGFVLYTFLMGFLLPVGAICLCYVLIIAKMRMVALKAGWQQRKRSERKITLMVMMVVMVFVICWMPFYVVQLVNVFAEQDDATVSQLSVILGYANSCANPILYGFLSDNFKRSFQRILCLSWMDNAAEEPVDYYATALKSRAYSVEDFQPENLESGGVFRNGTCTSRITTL

[6] = molecular target: Somatostatin receptor type 4 (Homo sapiens, UniProt P31391); assay: Displacement of [125I]-[Leu8, DTrp22, Tyr25]-somatostatin-28 from human recombinant sst4 receptor expressed in chinese hamster CCL39 cells; assay type: cell-based; method in brief: as §1
Sequence of Somatostatin receptor type 4 (P31391 whole entry): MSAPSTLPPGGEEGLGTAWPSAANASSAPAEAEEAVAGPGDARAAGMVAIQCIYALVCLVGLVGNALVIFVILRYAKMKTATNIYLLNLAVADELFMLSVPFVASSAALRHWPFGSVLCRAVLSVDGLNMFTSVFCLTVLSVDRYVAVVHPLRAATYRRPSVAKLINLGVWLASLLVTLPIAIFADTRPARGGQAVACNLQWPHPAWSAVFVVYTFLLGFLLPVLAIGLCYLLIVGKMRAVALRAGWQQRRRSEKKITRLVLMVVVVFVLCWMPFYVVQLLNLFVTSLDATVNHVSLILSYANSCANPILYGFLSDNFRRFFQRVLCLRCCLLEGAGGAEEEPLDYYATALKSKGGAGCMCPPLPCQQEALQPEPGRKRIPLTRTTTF

[7] = molecular target: T1, Somatostatin receptor type 5; assay: Agonist activity at human recombinant sst5 receptor expressed in chinese hamster CCL39 cells assessed stimulation of [35S]GTP-gamma-S-binding; assay type: functional, cell-based
Method in brief: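 CCL-sst₅ cells grown in DMEM/Ham's F-12 (1:1) with 10% FBS, penicillin/streptomycin and 400 µg/mL G418 at 37 °C, 5% CO₂. Binding was run on 20 µm cryostat sections of membrane pellets. Sections were preincubated 10 min at room temperature in Tris-HCl buffer (pH 8.2) with BSA, bacitracin and MgCl₂. They then went 30 min in the same buffer plus 50 µM GDP.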

For NCc1cccc(C[C@@H]2O[C@@H](CC(=O)NCc3ccccc3F)C(=O)N(Cc3ccc(-c4ccccc4)cc3)c3ccccc32)c1, which fold change (FC) [1] is on record?
Its fold change (FC) is 200.

What about the IC50 [2] of the same compound?
Its IC50 is 0.3 nM.

Which results are given for NCCCC[C@@H](C(=O)NCc1ccccc1)N1Cc2[nH]c3ccccc3c2C[C@@H](NC(=O)N2CCN(S(=O)(=O)c3ccccc3)CC2)C1=O?
IC50 [3]: 260 nM; IC50 [4]: 4.2 nM; IC50 [5]: 372 nM; IC50 [6]: 59 nM; IC50 [2]: 3.5 nM

Which results are given for NCCCC[C@@H](C(=O)NCc1ccccc1)N1Cc2[nH]c3ccccc3c2C[C@@H](NC(=O)c2ccc(-c3ccccc3)cc2)C1=O?
IC50 [3]: 54 nM; IC50 [4]: 12 nM; IC50 [5]: > 1000 nM; IC50 [6]: 161 nM; IC50 [2]: 16 nM

Which IC50 [3] does the source give for NCCCC[C@@H](C(=O)NCc1ccccc1)N1Cc2[nH]c3ccccc3c2C[C@@H](NC(=O)N2CCC3(CCc4ccccc43)CC2)C1=O here?
Its IC50 is 9.1 nM.

What about the IC50 [4] of the same compound?
Its IC50 is 2.1 nM.

And the IC50 [5]?
Its IC50 is 379 nM.

And the IC50 [6]?
Its IC50 is 35 nM.

And the IC50 [2]?
The IC50 was 2.9 nM.

Which results are given for NCCCC[C@@H](C(=O)NCc1ccccc1)N1Cc2[nH]c3ccccc3c2C[C@@H](NC(=O)N2CCC(n3c(=O)[nH]c4ccccc43)CC2)C1=O?
IC50 [3]: 3.9 nM; IC50 [4]: 0.73 nM; IC50 [5]: 76 nM; IC50 [6]: 4.4 nM; IC50 [2]: 0.86 nM

Which IC50 [3] does the source give for NCCCC[C@@H](C(=O)NCc1ccccc1)N1Cc2[nH]c3ccccc3c2C[C@@H](NC(=O)c2ccc(Cl)cc2)C1=O here?
Its IC50 is 162 nM.

What about the IC50 [4] of the same compound?
Its IC50 is 22 nM.

And the IC50 [5]?
Its IC50 is 38 nM.

And the IC50 [6]?
The IC50 was 2.3 nM.

What about the IC50 [2] of the same compound?
The IC50 was 3.7 nM.

What does the source list for C[C@@H](O)[C@@H](CO)NC(=O)[C@@H]1C/C=C/C[C@H](NC(=O)[C@H](N)Cc2ccccc2)C(=O)N[C@@H](Cc2ccccc2)C(=O)N[C@H](Cc2c[nH]c3ccccc23)C(=O)N[C@@H](CCCCN)C(=O)N[C@@H](Cc2ccc(OCc3ccccc3)cc2)C(=O)N1?
fold change (FC) [1]: 24; IC50 [2]: 12 nM

For CS(=O)(=O)N1CC2(CCN(C(=O)N[C@@H]3Cc4c([nH]c5ccccc45)CN([C@@H](CCCCN)C(=O)NCc4ccccc4)C3=O)CC2)c2ccccc21, which IC50 [3] is on record?
Its IC50 is 316 nM.

And the IC50 [4]?
Its IC50 is 327 nM.

And the IC50 [5]?
Its IC50 is 837 nM.

What about the IC50 [6] of the same compound?
The IC50 was 2.1 nM.

What about the IC50 [2] of the same compound?
The IC50 was 8 nM.

How did the IC50 [3] turn out when NCCCC[C@H](C(=O)NCc1ccccc1)N1Cc2[nH]c3ccccc3c2C[C@@H](NC(=O)Cc2ccccc2)C1=O was run?
Its IC50 is 910 nM.

And the IC50 [4]?
Its IC50 is > 1000 nM.

What about the IC50 [5] of the same compound?
Its IC50 is > 1000 nM.

And the IC50 [6]?
Its IC50 is 56 nM.

What about the IC50 [2] of the same compound?
The IC50 was 25 nM.

For CC(C)[C@@H]1NC(=O)[C@H](CCCCN)NC(=O)[C@H](Cc2c[nH]c3ccccc23)NC(=O)[C@H](Cc2ccc(O)cc2)NC(=O)[C@H](Cc2ccccc2)NCCNC(=O)CCCN([C@@H](Cc2ccccc2)C(=O)N[C@H](C(N)=O)[C@@H](C)O)C1=O (H-[N(2-aminoethyl)Phe]YWKV[Phe(Nα-(CH2)3CO)]T-NH2; lactam 1-6), which fold change (FC) [1] is on record?
The fold change (FC) was 24.

NCCCC[C@@H](C(=O)NCCc1ccccc1)N1Cc2[nH]c3ccccc3c2C[C@@H](NC(=O)Cc2ccccc2)C1=O was tested. Which IC50 [3] did it give?
The IC50 was 50 nM.

What about the IC50 [4] of the same compound?
Its IC50 is 183 nM.

What about the IC50 [5] of the same compound?
The IC50 was 75 nM.

And the IC50 [6]?
Its IC50 is 2.4 nM.

What about the Activity [7] of the same compound?
Its Activity is “Active”.

What about the IC50 [2] of the same compound?
The IC50 was 0.6 nM.

Which results are given for C[C@H](NC(=O)[C@H](CCCCN)N1Cc2[nH]c3ccccc3c2C[C@@H](NC(=O)Cc2ccccc2)C1=O)c1ccccc1?
IC50 [3]: 300 nM; IC50 [4]: 452 nM; IC50 [5]: 183 nM; IC50 [6]: 1 nM; IC50 [2]: 3.2 nM

Which results are given for NCCCC[C@@H](C(=O)NCc1ccccc1)N1Cc2[nH]c3ccccc3c2C[C@@H](NC(=O)C(c2ccccc2)c2ccccc2)C1=O?
IC50 [3]: > 500 nM; IC50 [4]: 242 nM; IC50 [5]: 247 nM; IC50 [6]: 14 nM; IC50 [2]: 8.8 nM

With NCCCC[C@@H](C(=O)NCc1ccccc1)N1Cc2[nH]c3ccccc3c2C[C@@H](NC(=O)C2CCN(C(=O)c3ccccc3)CC2)C1=O as the compound, how does the IC50 [3] read?
The IC50 was 119 nM.

What about the IC50 [4] of the same compound?
The IC50 was 2.1 nM.

And the IC50 [5]?
Its IC50 is 89 nM.

What about the IC50 [6] of the same compound?
Its IC50 is 6.9 nM.

And the IC50 [2]?
The IC50 was 1.4 nM.

Which results are given for NCCCC[C@@H](C(=O)NCc1ccccc1)N1Cc2[nH]c3ccccc3c2C[C@@H](NC(=O)CCc2ccccc2)C1=O?
IC50 [3]: 153 nM; IC50 [4]: 10 nM; IC50 [5]: 54 nM; IC50 [6]: 8.1 nM; IC50 [2]: 3.4 nM

Which results are given for COC(=O)[C@H](CCCCN)N1Cc2[nH]c3ccccc3c2C[C@@H](NC(=O)Cc2ccccc2)C1=O?
IC50 [3]: 400 nM; IC50 [4]: 290 nM; IC50 [5]: 962 nM; IC50 [6]: 2.4 nM; IC50 [2]: 13 nM

Which results are given for NCCCC[C@@H](C(=O)NCc1ccccc1)N1Cc2[nH]c3ccccc3c2C[C@@H](NC(=O)c2ccccc2)C1=O?
IC50 [3]: 182 nM; IC50 [4]: 103 nM; IC50 [5]: 27 nM; IC50 [6]: 1.3 nM; IC50 [2]: 1.8 nM

Which IC50 [3] does the source give for C[C@@H](NC(=O)[C@H](CCCCN)N1Cc2[nH]c3ccccc3c2C[C@@H](NC(=O)Cc2ccccc2)C1=O)c1ccccc1 here?
The IC50 was 403 nM.

And the IC50 [4]?
The IC50 was 770 nM.

What about the IC50 [5] of the same compound?
The IC50 was 630 nM.

What about the IC50 [6] of the same compound?
Its IC50 is 14 nM.

What about the IC50 [2] of the same compound?
The IC50 was 50 nM.

For C[C@H](N)COC(=O)[C@@H](CCCCN)NC(=O)Cc1c(-c2ccc3ccccc3c2)[nH]c2c1ccc1ccccc12, which IC50 [2] is on record?
Its IC50 is 0.4 nM.

How did the fold change (FC) [1] turn out when CC(=O)N[C@@H]1Cc2c([nH]c3ccccc23)CN([C@@H](CCCCN)C(=O)NCCc2ccccc2)C1=O was run?
The fold change (FC) was 10.

What about the IC50 [3] of the same compound?
The IC50 was 515 nM.

And the IC50 [4]?
Its IC50 is > 1000 nM.

What about the IC50 [5] of the same compound?
The IC50 was 105 nM.

What about the IC50 [6] of the same compound?
Its IC50 is 7 nM.

And the Activity [7]?
Its Activity is “Active”.

What about the IC50 [2] of the same compound?
The IC50 was 0.56 nM.

Which IC50 [3] does the source give for NCCCC[C@@H](C(=O)NCc1cccc2ccccc12)N1Cc2[nH]c3ccccc3c2C[C@@H](NC(=O)Cc2ccccc2)C1=O here?
The IC50 was 105 nM.

What about the IC50 [4] of the same compound?
The IC50 was 215 nM.

And the IC50 [5]?
The IC50 was 387 nM.

And the IC50 [6]?
Its IC50 is 17 nM.

And the IC50 [2]?
The IC50 was 3.5 nM.

With CC(=O)N[C@@H]1Cc2c([nH]c3ccccc23)CN([C@@H](CCCCN)C(=O)NCc2ccccc2)C1=O as the compound, how does the IC50 [3] read?
The IC50 was > 1000 nM.

And the IC50 [4]?
The IC50 was 292 nM.

And the IC50 [5]?
The IC50 was 253 nM.

What about the IC50 [6] of the same compound?
The IC50 was 7 nM.

And the IC50 [2]?
The IC50 was 5 nM.
